For data set [1], the system named is Plasmodium falciparum. The experiment in a line: Antimalarial activity against chloroquine resistant Plasmodium falciparum K1 after 72 hrs by SYBR green 1 dye based fluorescence assay. Format: functional. An outline of the steps:
(§1)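 Compounds dissolved in DMSO at 5 mg/mL (stock), then two-fold serial dilutions. Lysis buffer with 2x SYBR Green-I was added for 1 h at 37 °C. Fluorescence read at 485/530 nm. IC50 by logit regression of dose-response curves, triplicate.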

The subject of data set [2] is Plasmodium falciparum. The experiment in a line: Antimalarial activity against chloroquine sensitive Plasmodium falciparum 3D7 after 72 hrs by SYBR green 1 dye based fluorescence assay. It counts as functional. A digest of the protocol: as §1
Data set [3] is described as follows: Selectivity index, ratio of CC50 for African green monkey Vero cells to IC50 for chloroquine sensitive Plasmodium falciparum 3D7. Format: toxicity. The note with it: for selectivity ratio: Vero cells, read-out: Ratio CC50/IC50; for Ratio CC50/IC50: vero. A digest of the protocol:
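SI was computed as Vero CC50 (72 hour MTT, nonlinear regression) divided by the 3D7 IC50. SYBR Green-I lysis buffer was added for 1 hour, and fluorescence was read at 485/530 nm. Logit regression gave IC50.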

Data set [4] can be described thus: (§2) Cytotoxicity against African green monkey Vero cells after 72 hrs by MTT assay. The note with it: chlorocebus sabaeus, Vero cells. Format: cell-based. A digest of the protocol:
(§3)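 Vero monkey kidney cells were exposed to a dilution series of test agents for 72 hour, with MTT as the detection reagent (modified Mosmann method). CC50 was derived by nonlinear regression of dose-response curves. Triplicate experiments.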

The next data set concerns Vero. The data set is described as §2. The note with it: chlorocebus sabaeus, vero, 72 h. It counts as cell-based. An outline of the steps:
as §3

[5] abbreviates: Plasmodium falciparum, K1, 72 h, read-out: IC50.
Setting [6] is: Plasmodium falciparum, 3D7, 72 h, read-out: IC50.

Take `COc1cc(OC)c(OC)cc1/C=C/C(=O)c1ccccc1OCC(=O)NCCNc1ccnc2cc(Cl)ccc12`: the IC50 in the data set on Plasmodium falciparum [1] (setting [5]) turned out to be 0.161 µM; with Plasmodium falciparum [2] (setting [6]) it was 0.0941 µM. Besides, the selectivity ratio in data set [3] was 130. The compound further displayed a CC50 at 72 h in data set [4] of 12.2 µM.
In the same order, the values of `O=C(COc1ccccc1C(=O)/C=C/c1ccc(Cl)cc1)NCCNc1ccnc2cc(Cl)ccc12` are 0.253 µM, 0.255 µM, 19.5 and 4.98 µM.
In the same order, the values of `COc1ccc(/C=C/C(=O)c2ccc(OCC(O)CNCCNc3ccnc4cc(Cl)ccc34)cc2)cc1OC` (stereo unspecified) are 0.229 µM, 0.0799 µM, 128 and 10.2 µM.
The matching figures for `COc1ccc(/C=C/C(=O)NCCNc2ccnc3cc(Cl)ccc23)cc1OC`: 0.157 µM, 0.0142 µM, 396 and 5.6 µM.
With `COc1ccc(/C=C/C(=O)NCCNc2ccnc3cc(Cl)ccc23)cc1`, the values for the IC50 with Plasmodium falciparum [1] (setting [5]) and in the data set on Plasmodium falciparum [2] (setting [6]) were 0.0594 µM and 0.0134 µM, respectively. The selectivity ratio in data set [3] came out at 1530. This compound showed a CC50 at 72 h in data set [4] of 20.6 µM.
Take `COc1cc(OC)c(OC)cc1/C=C/C(=O)NCCNc1ccnc2cc(Cl)ccc12`: the IC50 with Plasmodium falciparum [1] (setting [5]) came out at 0.143 µM; in the data set on Plasmodium falciparum [2] (setting [6]), 0.0213 µM. Besides, the selectivity ratio in data set [3] was 756. This compound displayed a CC50 at 72 h in data set [4] of 16.1 µM.
The matching figures for `COc1ccc(/C=C/C(=O)c2ccc(OCC(O)CNCCNc3ccnc4cc(Cl)ccc34)cc2)cc1` (stereo unspecified): 0.9 µM, 0.0473 µM, 170 and 8.03 µM.
The matching figures for `O=C(/C=C/c1ccco1)NCCNc1ccnc2cc(Cl)ccc12`: 0.101 µM, 0.094 µM, 6700 and 629 µM.
For the compound `COc1cc(/C=C/C(=O)c2ccc(OCC3CO3)cc2)cc(OC)c1OC` (stereo unspecified), the “Ratio CC50/IC50” value in data set [3] is on record as “Not Active”. The CC50 entry in the data set with Vero is “Non-Toxic”.
With `COc1cc(/C=C/C(=O)c2ccc(OCC(O)CNCCNc3ccnc4cc(Cl)ccc34)cc2)cc(OC)c1OC` (stereo unspecified), the values for the IC50 in the data set with Plasmodium falciparum [1] (setting [5]) and with Plasmodium falciparum [2] (setting [6]) were 0.8 µM and 0.0135 µM, respectively. Besides, in data set [3], the selectivity ratio stood at 142. For the same compound, half-maximal cytotoxicity in data set [4] (CC50 at 72 h) was put at 1.91 µM.
In the same order, the values of `CC(=O)c1ccccc1OCC(=O)NCCNc1ccnc2cc(Cl)ccc12` are 1.3 µM, 0.0104 µM, 10200 and 106 µM.
Regarding `COc1ccc(/C=C/C(=O)c2ccccc2OCC(=O)NCCNc2ccnc3cc(Cl)ccc23)cc1OC`, the IC50 with Plasmodium falciparum [1] (setting [5]) came to 0.134 µM; in the data set with Plasmodium falciparum [2] (setting [6]), 0.0961 µM. In data set [3], the selectivity ratio was 55.3. This compound also had a CC50 at 72 h in data set [4] of 5.31 µM.
On to `COc1cc(/C=C/C(=O)c2ccc(OCC(O)CNc3ccc4c(c3)OCO4)cc2)cc(OC)c1OC` (stereo unspecified), for which the IC50 entry with Plasmodium falciparum [1] and with Plasmodium falciparum [2] was “Not Active” throughout. Besides, the “Ratio CC50/IC50” value in data set [3] was “Not Active”. For the same compound, in the data set on Vero, the CC50 entry was “Non-Toxic”.
Take `O=C(/C=C/c1ccc(Cl)cc1)NCCNc1ccnc2cc(Cl)ccc12`: the figures for the IC50 with Plasmodium falciparum [1] (setting [5]) and with Plasmodium falciparum [2] (setting [6]) were 0.0441 µM and 0.0194 µM, respectively. In addition, the selectivity ratio in data set [3] was determined as 357. Also, the CC50 at 72 h in data set [4] turned out to be 6.93 µM.
The matching figures for `COc1cc(/C=C/C(=O)c2ccccc2OCC(=O)NCCNc2ccnc3cc(Cl)ccc23)cc(OC)c1OC`: 0.224 µM, 0.0691 µM, 56.7 and 3.92 µM.
As to `Cc1ccc(/C=C/C(=O)NCCNc2ccnc3cc(Cl)ccc23)cc1`, the figures for the IC50 in the data set with Plasmodium falciparum [1] (setting [5]) and in the data set with Plasmodium falciparum [2] (setting [6]) were 0.048 µM and 0.022 µM, respectively. The selectivity ratio in data set [3] came out at 182. In data set [4], it took 4 µM to reach half-maximal cytotoxicity (CC50 at 72 h).
In the same order, the values of `COc1ccc(/C=C/C(=O)c2ccccc2OCC(=O)NCCNc2ccnc3cc(Cl)ccc23)cc1` are 0.148 µM, 0.134 µM, 186 and 25 µM.

One may read the IC50 as the concentration that inhibits the measured activity by half. One may read the CC50 as the concentration at which the toxic effect on the cells reaches its halfway point.
